Data as given in publication PMC7611355 (Bioconjugate chemistry, 2020).

Tests used:
[1] = Shelf life at room temperature; format: physicochemical; conditions: solid; measured by NMR, MS, and elemental analysis
[2] = cited from earlier work
[3] = Ex vivo biodistribution by gamma counting; format: in vivo, BALB/c mice; conditions: 120 min postinjection
How it was run: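 Female BALB/c mice (6-8 weeks, 17-20 g; 5 per tracer) were anaesthetised with isoflurane (2-3% in oxygen) and the radiotracer (100 ± 15 µL, 2.2-16.2 MBq) was injected via a tail-vein cannula. After a 1 h PET scan the mice recovered and were culled at 2 h postinjection. Organs were harvested, weighed and gamma-counted against standards prepared from the injected material, giving %ID/g.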

[4] = Dynamic PET-CT imaging, ROI pharmacokinetics in healthy mice; format: in vivo, BALB/c mice
[5] = In vitro calcium mineral binding: mean across non-HAp calcium minerals; conditions: saline, room temperature, 1 h
How it was run: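 Each calcium salt (carbonate, dibasic phosphate, pyrophosphate, β-tricalcium phosphate, oxalate; 1 mg) was suspended in saline (1 mL). Radiotracer (~700 kBq) was added and shaken for 1 h at room temperature. After centrifuging at 9677 g for 5 min, supernatant and pellet activities were counted separately.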

[6] = In vitro calcium mineral binding: hydroxyapatite
How it was run: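 Hydroxyapatite (1 mg) was suspended in saline (1 mL). For blocking, the suspension was preincubated overnight with unlabelled agent: pamidronate (27.9 mg, 100 µmol), alendronate or sodium fluoride, matched to each tracer. Radiotracer (~700 kBq) was added and shaken for 1 h at room temperature. After centrifuging at 9677 g for 5 min, supernatant and pellet activities were counted.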

SMILES | shelf life at room temperature [1] | pKa (amine) [2] | femur uptake [3] [%ID/g] | area under the curve from 3-59 min (AUC3-59) ([4]; heart ROI as proxy for blood) [%ID min mL^-1] | knee uptake (ROI image analysis) ([4]; mice, i.v., at 60 min postinjection) [%ID mL^-1] | mean binding across non-HAp minerals [5] [%] | mean binding to HAp ([6]; saline, room temperature, 1 h, non-blocked) [%] | mean blocked binding to HAp ([6]; salt preincubated with excess unlabeled BP or fluoride) [%]
NCCC(O)(P(=O)(O)O)P(=O)(O)O [Pamidronate, pamidronate disodium dihydrate] | at least 4485 days | 10.40-13.06 | – | – | – | – | – | –
[18F-].[Na+] [[^18F]NaF] | – | – | 47.1 ± 8.3 | 122.3 ± 5.1 | 54.5 ± 5.1 | 8.4 ± 4.6 | 88.4 ± 4.6 | 2.2 ± 0.2
